High-throughput results: PubChem BioAssay, Sanford-Burnham Center for Chemical Genomics
Only some compounds are listed: those with a hit (about 4.4% of all), similar ones and a draw of the others.
EBI2 antag – antagonists of human EBI2 receptor; 360,000 compounds, 0.81% hits; P32249; inhibition, % at 5 µM; EBI2 beta-arrestin recruitment, luminescence, 7a,25-OHC stimulated; in the data active = inhibition above about 38%;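 note: enzyme fragment complementation signal reports receptor beta-arrestin coupling in cells; 0% = agonist plus DMSO wells and 100% = wells without agonist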
Target sequence (P32249 whole entry, looked up, the tested form may be a part): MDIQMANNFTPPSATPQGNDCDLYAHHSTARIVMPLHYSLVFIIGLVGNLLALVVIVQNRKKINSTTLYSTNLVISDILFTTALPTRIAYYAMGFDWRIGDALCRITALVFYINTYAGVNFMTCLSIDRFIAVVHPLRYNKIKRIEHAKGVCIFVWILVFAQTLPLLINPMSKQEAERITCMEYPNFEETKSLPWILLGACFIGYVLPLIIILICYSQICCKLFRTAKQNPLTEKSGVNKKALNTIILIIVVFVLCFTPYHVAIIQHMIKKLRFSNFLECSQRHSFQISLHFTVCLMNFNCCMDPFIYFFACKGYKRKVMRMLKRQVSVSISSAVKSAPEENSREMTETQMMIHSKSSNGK
SENP1 inh – SENP1 (human) catalytic domain inhibition; Q9P0U3; recombinant SENP1 catalytic domain, CyPet-SUMO1-YPet FRET cleavage; inhibition, % at 10 µM; 360,000 compounds, 0.21% hits; AID 624204;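 active = inhibition at least 30% at 10 µM, raw YFP signal under a set limit, fluorescence ratio 0.5 to 1.5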;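 note: 0% = enzyme with DMSO and 100% = no enzyme wells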
Target sequence (Q9P0U3 419-644 limits assumed): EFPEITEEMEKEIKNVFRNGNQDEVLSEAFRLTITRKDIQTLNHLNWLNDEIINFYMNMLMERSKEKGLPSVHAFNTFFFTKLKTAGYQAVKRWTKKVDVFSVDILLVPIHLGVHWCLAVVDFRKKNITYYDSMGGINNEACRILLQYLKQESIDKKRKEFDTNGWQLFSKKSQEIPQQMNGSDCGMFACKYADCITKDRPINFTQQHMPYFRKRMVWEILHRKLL
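Test system: human SENP1 catalytic domain; medium: Tris pH 8 buffer plus EDTA, NaCl, BME, BSA, NP40, catalase; incubation: 50 min reaction at room temperature; technique: FRET, CFP and YFP emission; controls: no-enzyme low control and enzyme-plus-DMSO high control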
GRIN3A LBD mod – modulators (binders) of human NR3A ligand-binding domain. 340,000 compounds, 2.5% hits. NR3A LBD differential scanning fluorimetry, Tm shift; 0% = protein alone, 100% = glycine-bound protein. Tm shift relative to glycine control, % at 25 µM. AID 1259313;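 active = melting temperature shift of at least 10% of the positive control shift, at one fixed dose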
MPTP inh – permeability transition pore inhibition | AID 602449 | inhibition, % at 10 µM | isolated mouse mitochondria, Ca2+ swelling absorbance, 30 min | 360,000 compounds, 1.4% hits;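 active = inhibition of 50% or more, scaled per plate between neutral and stimulator controls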;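 note: 0% = DMSO wells given calcium and 100% = 1 mM EGTA wells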
EBI2 antag conf – confirmation of human EBI2 receptor antagonists; EBI2 beta-arrestin luminescence, 7a,25-OHC antagonism; inhibition, % at 5 µM; shares compounds with EBI2 antag; 2,400 compounds, 29% hits;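 active = inhibition of at least 50%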
EBI2 agonist – EBI2 agonism counter-screen; AID 652000; activation, % at 5 µM; shares compounds with EBI2 antag; EBI2-expressing cells, agonist mode, luminescence, 60 min; 0% vehicle, 100% 7α,25-dihydroxycholesterol control; 2,400 tested, under 10 active;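 active = activation of at least 50%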
bGal counter – inhibits E. coli beta-galactosidase, counter-screen for EBI2 antagonists; shares compounds with EBI2 antag; purified beta-galactosidase, luminescent Galacton Star, 15 min; inhibition, % at 5 µM; 2,400 compounds, 1% hits;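 active = replicate-average signal at least 3 plate SD below neutral wells, shown as high inhibition, flagging enzyme-inhibiting false positives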;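 note: 0% = DMSO wells with enzyme and 100% = wells lacking enzyme; higher means stronger loss of beta-gal luminescence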
* = called active by the depositor; . = no result shown.

SMILES	EBI2 antag	SENP1 inh	GRIN3A LBD mod	MPTP inh	EBI2 antag conf	EBI2 agonist	bGal counter
O=C(/C=C/c1cccc([N+](=O)[O-])c1)c1ccco1	-10	0	0	-1	.	.	.
Cc1ccc2oc(=O)n(CCOc3ccccc3C)c2c1	43	3	1	-2	.	.	.
Cc1noc(C)c1COc1ccccc1C(=O)N1CCN(S(=O)(=O)c2ccccc2F)CC1	-5	2	0	-1	.	.	.
CCc1ccc(OCCNC(=O)c2ccc(S(=O)(=O)N(C)C)cc2)cc1	64*	0	-1	0	41	-1	-9
COc1cc(/C=C(\C#N)C(=O)NC2CCCCC2C)ccc1OS(=O)(=O)c1ccc(C)cc1 (centres undefined)	62*	2	1	5	69*	1	-3
CCCC1NC(=O)c2cc3ccccc3cc2-n2c1nc1cc(Cl)ccc1c2=O (centres undefined)	53*	-3	.	-1	51*	0	6
COc1cc(NC(=O)CSCc2cnn(-c3ccccc3)c2-n2cccc2)cc(OC)c1	37*	0	-3	-18	14	-2	-13
CC(C)(C)c1ccc(C(=O)NCC(=O)NCc2ccccn2)cc1	-8	-1	4	0	.	.	.
CC(=O)N(c1cccc(C(F)(F)F)c1)c1nc(/C=C/C(=O)O)cs1	2	-2	-1	2	.	.	.
COc1cc(OC)cc(C(=O)Nc2nc3ccc(S(C)(=O)=O)cc3s2)c1	0	0	-27	3	.	.	.
COC(=O)c1ccc2nc(-c3ccc(C#N)cc3)c(Cc3ccsc3)n2c1	63*	-5	.	0	52*	-1	-17
O=C(NCCc1ccc(Cl)cc1)c1ccc(CS(=O)Cc2ccc(Cl)cc2)o1 (centres undefined)	68*	-1	-13	-4	54*	-2	-8
Cc1ccc(NC(=O)N2CCC(O)(c3ccc(Cl)cc3)CC2)cc1	78*	0	-2	-1	75*	0	9
COc1ccc(C(=O)Nc2ccccc2C(=O)NC(Cc2ccc(O)cc2)C(=O)NNC(=O)c2ccncc2)cc1 (centres undefined)	-2	1	-2	0	.	.	.
COc1cccc(OCC(O)CN2CCN(C(c3ccccc3)c3ccccc3)CC2)c1 (centres undefined)	38*	1	2	1	16	-1	-11
Nc1c(Cl)cc(C2=NCCn3nc4cc(C(F)(F)F)ccc4c32)cc1Cl	49*	1	-11	0	23	-1	-8
CC(=O)CCc1ccc(Oc2nc(-c3cccnc3)nc3ccccc23)cc1	54*	-24	-1	0	25	1	3
O=C(Oc1cccc2cccnc12)c1ccco1	-4	2	2	-2	.	.	.
CCC(CC)CN1CCC(CN2C(=O)C(=O)NC[C@@H]2CC(C)C)CC1	-14	-2	.	0	.	.	.
COC(=O)[C@]12CCCCC=C1N(Cc1ccccc1)C(=O)[C@H](CC(=O)NCC13CC4CC(CC(C4)C1)C3)C2	14	1	.	-2	.	.	.
Cc1ccnc(N2CCCC(C(=O)Nc3cccc(C)c3C)C2)n1 (centres undefined)	7	-1	-1	-1	.	.	.
CCN(CC)CC#CCC(O)(c1ccccc1)c1ccccc1	-10	0	-5	1	.	.	.
CO/N=C/c1ccc(Oc2ccc(C)cc2)nc1	87*	3	8	0	73*	0	7
COc1ccc2cc(C(=O)N3CCN(C)CC3)[nH]c2c1	-12	-15	-1	0	.	.	.
CCOc1ccc(S(=O)(=O)N(C)c2ccc(OCC(=O)NCCc3ccc(OC)cc3)cc2)cc1	55*	-1	1	12	34	0	-1
SMILES	EBI2 antag	SENP1 inh	GRIN3A LBD mod	MPTP inh	EBI2 antag conf	EBI2 agonist	bGal counter
COc1ccc(NC(=O)Cc2cccc3ccccc23)cc1	-1	0	0	1	.	.	.
COc1cc2nc(CN3CCN(S(=O)(=O)c4ccccc4C(F)(F)F)CC3)[nH]c(=O)c2cc1OC	64*	-1	3	0	22	1	-10
CCOc1ccc(CCNC(=O)c2ccc(CS(=O)Cc3ccc(Cl)cc3)o2)cc1 (centres undefined)	46*	2	0	1	28	1	2
O=C(N/N=C/c1cccnc1)c1ccccc1	-5	-2	-1	1	.	.	.
COc1cc(OC)cc(C(=O)Nc2ccc(Nc3ccccc3)cc2)c1	18	-1	0	1	.	.	.
O=C(COc1ccc(Br)cc1)N1CCN(c2ccc([N+](=O)[O-])c(N3CCCCC3)c2)CC1	77*	2	-4	0	57*	-1	9
CCOC(=O)C1CCN(C(=O)COc2ccc(Br)cc2Br)CC1	44*	3	-1	11	15	1	7
N#C/C(=C\Nc1ccc2c(c1)OCCO2)c1nc(-c2ccccc2)cs1	-45	-28	-2	-2	.	.	.
CCc1cc2cc(C(=O)N3CCN(c4ccccc4)CC3)sc2s1	83*	2	1	-7	46	-2	-15
COc1ccc(CN2C[C@@H](CO)O[C@@H](n3cnc4c(N(C)C)ncnc43)C2)cc1	1	3	.	0	.	.	.
C=C(C)CSc1nc2sc3c(c2c(=O)n1C1CCCCC1)CCN(C)C3	13	-35	1	1	.	.	.
CN(C)c1ccc(C(=O)/C=C/c2ccc(Br)cc2)cc1	86*	30	-3	2	64*	-1	-21
c1ccc(CSc2ccc(-c3cccs3)nn2)nc1	-1	2	1	-1	.	.	.
COc1c(O)cc2c(c1O)[C@@H]1OC(CO)C(O)C(O)[C@H]1OC2=O (some centres undefined)	2	-1	0	-3	.	.	.
COc1ccc(-c2nc(C)ncc2-c2ccc(Cl)cc2)c(O)c1	54*	0	1	0	26	-1	-6
O=C(COc1ccc2ccccc2c1)N1CCN(C(=O)c2ccc([N+](=O)[O-])cc2)CC1	94*	-2	0	-2	76*	-2	-2
O=C(Nc1ccc2c(c1)OCO2)N1CCN(S(=O)(=O)c2ccc(Cl)cc2)CC1	48*	0	-2	-1	27	-1	-13
